Test results published in PMC11840607 (ACS Omega, 2025).

Key:
H1975 cells = assay: MTT antiproliferative assay, H1975; format: cell-based, human; conditions: ratio of IC50 BEAS-2B to H1975
Method in brief: (§1)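 Cell culture: A549, PC9 and normal lung epithelial BEAS-2B in DMEM with 10% FBS and penicillin/streptomycin/amphotericin B; H1975 in RPMI-1640 with 10% FBS; all at 37 °C, 5% CO2. Log-phase cells seeded at 3 × 10^3/well overnight, then exposed to graded compound concentrations or DMSO for 72 h. MTT added for 4 h in the dark, crystals dissolved in DMSO, absorbance read at 490 nm; three parallel experiments.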

A549 cells [1] = assay: MTT antiproliferative assay, A549; format: cell-based, human; conditions: ratio of IC50 BEAS-2B to A549
Method in brief: as §1

[2] = system: mitochondrial membrane potential; assay: Mitochondrial membrane potential, JC-1, flow cytometry; format: cell-based; conditions: control 19.25%
Method in brief: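 Cells in six-well plates were stained with JC-1 working solution, prepared per kit, for 20 min at 37 °C. After a PBS wash, mitochondrial membrane potential was measured by flow cytometry and also viewed by fluorescence microscopy.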

ALK, p-ALK = assay: Western blot of ALK and p-ALK; format: cell-based, human; conditions: A549, 48 h
Method in brief: (§2)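 A549 cells were exposed to the indicated test compound concentrations for 48 h, then lysed and heat-denatured at 104 °C for 12 min. Protein was quantified by BCA, and equal amounts were resolved by SDS-PAGE onto PVDF. Membranes were blocked 1 h (5% BSA or skim milk), given primary antibody overnight at 4 °C, washed in TBST, given secondary antibody 2 h at room temperature, and imaged by ECL.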

ALK = assay: Proteome Profiler Human Phospho-RTK Array; format: cell-based; conditions: A549, 2.0 μM, 24 h
Method in brief: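 A549 cells were treated with test compound (2.0 μM) or left untreated for 24 h, then lysed in buffer with protease and phosphatase inhibitors. Protein was measured by Bradford. Arrays covering 49 phospho-RTKs were blocked for 1 h, then incubated with 450 μg lysate overnight at 4 °C. After three washes, arrays were probed for 2 h with anti-phospho-tyrosine-HRP and developed by chemiluminescence.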

A549 cells [3] = assay: Cell cycle analysis, PI staining, flow cytometry; format: cell-based, human; conditions: A549, 48 h
Method in brief: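 A549 cells were exposed to a range of test compound concentrations for 48 h. They were then washed in cold PBS, fixed in precooled 70% ethanol and held overnight at −20 °C. After a PBS wash, cells were stained for 30 min at room temperature in the dark with PI (50 μg/mL) plus RNase A (100 μg/mL). DNA content was read by flow cytometry.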

A549 spheroids = assay: 3D spheroid cell inhibition assay; format: cell-based, human; conditions: treated every 3 days
Method in brief: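 A549 cells seeded at 20 000 cells/well in ultralow-attachment U-bottom wells to form tumor spheroids. Once formed, spheroids were exposed to the indicated concentrations of test compound, renewed every 3 days. Spheroids were photographed under a microscope to document growth and morphology.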

p-PI3K, p-AKT = assay: Western blot of PI3K and AKT; format: cell-based, human; conditions: 48 h
Method in brief: (§3)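 Cells treated with the indicated concentrations of test compound for 48 h. Lysates were heat-denatured at 104 °C for 12 min, protein measured by BCA, and equal amounts run on SDS-PAGE and transferred to PVDF. Membranes were blocked 1 h with 5% BSA or milk, incubated with primary antibody overnight at 4 °C, then secondary 2 h at room temperature. Detection by ECL; bands quantified by densitometry.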

A549 cells [4] = assay: Annexin V-FITC/PI apoptosis assay, flow cytometry; format: cell-based, human; conditions: 48 h, control 2.64%
Method in brief: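 A549 cells seeded at 1 × 10^5 per well in 6-well plates and left overnight. They were then treated with test compound for 48 h, collected by PBS rinsing and stained with Annexin V-FITC and PI for 15 min at room temperature in the dark. Apoptotic fractions were read by flow cytometry; mean ± SD, n = 3.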

p27, p21, CDK2, p-Rb = assay: Western blot of G1 phase associated proteins; format: cell-based, human; conditions: A549, 0.5 to 2.0 μM, 48 h
Method in brief: as §2

[5] = system: cleaved-caspase 9, Bax, Bcl-2; assay: Western blot of apoptosis-related proteins; format: cell-based, human; conditions: A549, 48 h
Method in brief: as §3

## CN(C)CCn1cnc2ccc(-c3ccc4sc(NC(=O)Nc5ccc(F)cc5)nc4c3)cc2c1=O [Compound 38]
H1975 cells
  selectivity (fold) H1975 vs BEAS-2B: 0.92 fold
A549 cells [1]
  selectivity (fold) A549 vs BEAS-2B: 1.30 fold

## CCCn1cnc2ccc(-c3ccc4sc(NC(=O)Nc5ccc(F)cc5)nc4c3)cc2c1=O [Compound 45]
H1975 cells
  selectivity (fold) H1975 vs BEAS-2B: 5.80 fold
[2]; 0.25 μM
  JC-1 M2 fraction (change of Δψm): 47.72%
[2]; 0.5 μM
  JC-1 M2 fraction (change of Δψm): 51.16%
[2]; 1.0 μM
  JC-1 M2 fraction (change of Δψm): 60.52%
ALK, p-ALK
  phosphorylation level of ALK (Western blot): reduces the phosphorylation levels of ALK
  total protein level of ALK (Western blot): decreases the total protein levels of ALK
ALK
  phosphorylation level of ALK (Phospho-RTK array): reduced the phosphorylation levels of ALK
A549 cells [3]
  cell cycle distribution: induced cell cycle arrest at the G1 phase in a concentration-dependent manner
A549 spheroids
  growth of A549 tumor spheres: can inhibit the growth of tumor spheres
p-PI3K, p-AKT
  p-AKT protein expression: inhibited the protein expression
  p-PI3K protein expression: inhibited the protein expression
A549 cells [4]; A549, 2.0 μM
  annexin V positive cells (Q2-4): 7.13%
A549 cells [4]; A549, 4.0 μM
  annexin V positive cells (Q2-4): 20.36%
p27, p21, CDK2, p-Rb
  CDK2 expression level: reduced in a concentration-dependent manner
  p21 expression level: markedly upregulated in a dose-dependent manner
  p27 expression level: markedly upregulated in a dose-dependent manner
  p-Rb expression level: reduced in a concentration-dependent manner
A549 cells [1]
  selectivity (fold) A549 vs BEAS-2B: 7.10 fold
[5]
  Bax level: increased in a concentration-dependent manner
  Bcl-2 level: decreased
  cleaved-caspase 9 level: increased in a concentration-dependent manner

## CC(=O)O[C@H]1C(=O)[C@@]2(C)[C@H]([C@H](OC(=O)c3ccccc3)[C@]3(O)C[C@H](OC(=O)[C@H](O)[C@@H](NC(=O)c4ccccc4)c4ccccc4)C(C)=C1C3(C)C)[C@]1(OC(C)=O)CO[C@@H]1C[C@@H]2O [paclitaxel, reference compound]
H1975 cells
  selectivity (fold) H1975 vs BEAS-2B: 3.28 fold
A549 cells [1]
  selectivity (fold) A549 vs BEAS-2B: 0.42 fold
